Assay outcomes deposited in PubChem by several laboratories.
Arr AP2 block: blocks beta-arrestin peptide binding to AP2 adaptin | FITC-arrestin peptide / GST-AP2 beads, flow cytometry; AP2 beta2 appendage carries R879A mutation | inhibition, % at 10 µM | actives 0.31% (n = 340,000);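 active = inhibition above a set limit, near 3 SD of compounds lacking own fluorescence, cut at about 54% in these data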;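 note: plate controls were DMSO wells for no effect and 5 µM unlabelled arrestin peptide for full effect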
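Assay system: GST-AP2 R879A bound to glutathione beads, E. coli-expressed; Medium: PBS with 0.05% Tween 20 and 0.1% BSA; Also added: fluorescein-tagged arrestin peptide at 50 nM final; Timing: 12 min plus 1 h, RT; Measured by: flow cytometry, FL1 (488/535 nm); Evaluation: percent drop in bead-associated FITC signal.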
PG9 binder: small molecules binding HIV-1 gp120 antibody PG9 | AID 624416 | actives 0.43% (n = 360,000) | inhibition, % at 6.7 µM | TR-FRET gp120-PG9 antibody binding; in the data active = inhibition above about 8.5%
iPSC survival up: enhancers of human iPSC single-cell survival; hiPSC single-cell survival, ATPlite luminescence; 100% = ROCK inhibitor wells, 0% = DMSO; survival enhancement, % at 20 µM; actives 0.044% (n = 360,000); in the data active = survival enhancement above about 18%;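 note: cells exposed to compounds for 16 hours before the ATP read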
ABCB6 inh MLPCN: inhibitors of human ABC transporter ABCB6. Q9NP58. K562-ABCB6 porphyrin accumulation, flow cytometry, 1 h; active compounds read low. fluorescence ratio to DMSO, % at 10 µM. actives 0.19% (n = 360,000). AID 602162;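 active = fluorescence ratio to DMSO below 75%, the collection mean minus 3 SD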;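 note: signal is porphyrin accumulated inside mitochondria; 100% equals median channel fluorescence of DMSO control wells; lower ratio means ABCB6 inhibition with less porphyrin fluorescence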
Target sequence (Q9NP58 whole entry, looked up): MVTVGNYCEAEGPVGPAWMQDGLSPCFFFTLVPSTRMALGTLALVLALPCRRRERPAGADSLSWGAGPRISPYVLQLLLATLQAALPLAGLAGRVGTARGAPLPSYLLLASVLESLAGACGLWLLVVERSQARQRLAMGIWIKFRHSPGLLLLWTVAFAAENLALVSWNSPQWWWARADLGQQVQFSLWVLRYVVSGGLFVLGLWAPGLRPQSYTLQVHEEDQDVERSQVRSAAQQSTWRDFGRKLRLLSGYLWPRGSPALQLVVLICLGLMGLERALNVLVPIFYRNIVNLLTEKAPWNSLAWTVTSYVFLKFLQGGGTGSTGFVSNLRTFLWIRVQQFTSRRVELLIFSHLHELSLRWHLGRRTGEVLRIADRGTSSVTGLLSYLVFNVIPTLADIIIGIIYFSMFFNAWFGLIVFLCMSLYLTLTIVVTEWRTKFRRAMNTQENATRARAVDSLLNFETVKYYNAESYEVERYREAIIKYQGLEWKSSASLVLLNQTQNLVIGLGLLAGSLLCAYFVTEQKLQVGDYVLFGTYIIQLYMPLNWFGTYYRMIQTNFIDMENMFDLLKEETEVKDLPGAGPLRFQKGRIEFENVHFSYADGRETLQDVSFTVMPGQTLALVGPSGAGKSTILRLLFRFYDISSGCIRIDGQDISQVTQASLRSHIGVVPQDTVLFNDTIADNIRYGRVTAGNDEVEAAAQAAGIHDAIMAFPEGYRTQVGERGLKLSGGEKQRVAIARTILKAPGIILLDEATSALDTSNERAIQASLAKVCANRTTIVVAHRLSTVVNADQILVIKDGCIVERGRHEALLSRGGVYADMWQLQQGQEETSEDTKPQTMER
PG9 bind confirm: PG9 antibody binding, confirmed | shares compounds with PG9 binder | TR-FRET PG9 antibody binding, biochemical | inhibition, % at 6.7 µM | actives 90% (n = 1,500); in the data active = inhibition above about 9%
PGV04 counter: counter-screen for PG9 binders: binding control antibody PGV04 | TR-FRET PGV04 antibody-gp120 binding, biochemical | actives 95% (n = 1,500) | inhibition, % at 6.7 µM | shares compounds with PG9 binder; in the data active = inhibition above about 9.5%
* marks the source's active call; other numbers are inactive results. Compounds with a hit are over-represented: about 0.89% of the library has one in this group of screens.

`CCOc1ccc(N(CC(=O)NCc2ccc(F)cc2)C(=O)c2snc(C(N)=O)c2N)cc1` gave Arr AP2 block -4, PG9 binder 9.4*, iPSC survival up 0, ABCB6 inh MLPCN 94, PG9 bind confirm 18* and PGV04 counter 25*.
For COc1ccc(N2C(=O)c3n[nH]c(C(C)C)c3C2c2ccc(C)cc2)cc1 (stereo not given) the results were PG9 binder 0.
`COCCN1Cc2cc(C(=O)OC)c3c(c2C1=O)c1cc(F)ccc1n3C(=O)c1ccccc1` gave PG9 binder -1.
COC1C(O)CCC2(CO2)C1C1(C)OC1CC=C(C)C (stereo not given) was read as PG9 binder 1.
CCCCn1c(SCC(=O)NCc2ccccc2)nc2ccc(N3CCOCC3)cc2c1=O was read as Arr AP2 block -3, PG9 binder 19*, iPSC survival up 0, ABCB6 inh MLPCN 99, PG9 bind confirm 35* and PGV04 counter 56*.
Screening Cc1nc(NCc2ccc(S(N)(=O)=O)cc2)c2c(C)c(C)sc2n1 returned Arr AP2 block -4, PG9 binder 41*, iPSC survival up 0, ABCB6 inh MLPCN 77, PG9 bind confirm 22* and PGV04 counter 31*.
`Cc1cc2c(c(=O)o1)[C@@]1(C(=O)N(C)c3ccccc31)C1=C(CC(C)(C)CC1=O)O2` gave PG9 binder 0.
Screening CC(C)CC(=O)NC(=S)Nc1sc2c(c1C(N)=O)CCC2 returned Arr AP2 block 10, PG9 binder 17*, iPSC survival up 2, ABCB6 inh MLPCN 100, PG9 bind confirm 26* and PGV04 counter 33*.
CCn1c(=O)c(C(=O)Nc2ccccc2C)c(O)c2ccccc21 was read as Arr AP2 block 1, PG9 binder -2, iPSC survival up 0 and ABCB6 inh MLPCN 103.
Screening COc1ccc2cc(C#N)c(SCC(=O)Nc3nonc3C)nc2c1 returned Arr AP2 block -11, PG9 binder 25*, iPSC survival up 0, ABCB6 inh MLPCN 95, PG9 bind confirm 33* and PGV04 counter 62*.
`CCCCOc1ccc(C2C(C(=O)c3ccc(C)o3)=C(O)C(=O)N2Cc2ccco2)cc1` (stereo not given) gave Arr AP2 block 19, PG9 binder 19*, iPSC survival up 0, ABCB6 inh MLPCN 97, PG9 bind confirm 23* and PGV04 counter 27*.
O=C(O)CCN1C(=O)c2ccc(NC(=O)c3cccs3)cc2C1=O was read as Arr AP2 block 4, PG9 binder 2, iPSC survival up 3 and ABCB6 inh MLPCN 99.
Screening CCOc1ccc(NC(=O)C2CCCN(S(=O)(=O)c3ccc4[nH]c(=O)ccc4c3)C2)cc1 (stereo not given) returned Arr AP2 block 2, PG9 binder 11*, iPSC survival up 1, ABCB6 inh MLPCN 106, PG9 bind confirm 38* and PGV04 counter 63*.
`CCOC(=O)C1=C(COC(=O)c2cccc(Cl)c2)NC(=O)NC1C` (stereo not given) gave Arr AP2 block -26, PG9 binder 0, iPSC survival up 0 and ABCB6 inh MLPCN 98.
Screening CC(C)c1ccc(NC(=O)c2cccnc2)cc1 returned Arr AP2 block 4, PG9 binder -1, iPSC survival up 1 and ABCB6 inh MLPCN 101.
`CCOC(=O)C1=CCC(c2ccccc2)N(S(C)(=O)=O)C1` (stereo not given) gave PG9 binder 1.
`O=C(Nc1ccccc1N1CCCC1)c1cc(S(=O)(=O)N2CCOCC2)ccc1Cl` gave Arr AP2 block 31, PG9 binder -2, iPSC survival up 0 and ABCB6 inh MLPCN 101.
`CC(OC(=O)c1cc(Br)ccc1O)C(=O)NCc1ccc2c(c1)OCO2` (stereo not given) gave Arr AP2 block 20, PG9 binder 20*, iPSC survival up 0, ABCB6 inh MLPCN 99, PG9 bind confirm 33* and PGV04 counter 69*.
Nc1ncnc2c1ncn2[C@@H]1O[C@H](C(=O)N[C@@H](CCc2ccccc2)C(=O)N2CCN(C(=O)N3CCOCC3)CC2)[C@@H](O)[C@H]1O was read as PG9 binder -1.
For Cc1cccc(C(=O)OCC(=O)c2c(N)n(CC(C)C)c(=O)n(C)c2=O)c1[N+](=O)[O-] the results were Arr AP2 block -9, PG9 binder -1, iPSC survival up 0 and ABCB6 inh MLPCN 98.
Screening Cc1cc(NC(=O)c2cc(-c3ccccn3)nc3c(Cl)cccc23)no1 returned Arr AP2 block -7, PG9 binder 33*, iPSC survival up 0, ABCB6 inh MLPCN 102, PG9 bind confirm 42* and PGV04 counter 62*.
For Nc1nnc2cc(Br)ccc2n1 the results were PG9 binder -1, iPSC survival up -3 and ABCB6 inh MLPCN 99.
For CCOC(=O)Nc1ccc2c(COC(=O)CNS(=O)(=O)c3cccc(Br)c3)cc(=O)oc2c1 the results were Arr AP2 block 3, PG9 binder 39*, iPSC survival up -1, ABCB6 inh MLPCN 107, PG9 bind confirm 32* and PGV04 counter 37*.
`CS(=O)(=O)Nc1ccc(C(=O)Nc2ccc(S(=O)(=O)Nc3nccs3)cc2)cc1` gave Arr AP2 block -15, PG9 binder -2, iPSC survival up 0 and ABCB6 inh MLPCN 103.
Screening O=C(C1=C(O)C(=O)N(CC2CCCO2)C1c1ccc(Cl)cc1Cl)c1ccco1 (stereo not given) returned Arr AP2 block 1, PG9 binder 11*, iPSC survival up 1, ABCB6 inh MLPCN 100, PG9 bind confirm 19* and PGV04 counter 23*.
C#CC(=O)N(c1ccc(OC)cc1OC)C(C(=O)NC1CCCC1)c1cccs1 (stereo not given) was read as Arr AP2 block 19, PG9 binder 1, iPSC survival up -5 and ABCB6 inh MLPCN 99.
For O=C(Nc1sc2c(c1C(=O)NCc1ccco1)CCCC2)c1ccc2c(c1)OCO2 the results were Arr AP2 block 15, PG9 binder 15*, iPSC survival up 0, ABCB6 inh MLPCN 98, PG9 bind confirm 8.6* and PGV04 counter 20*.
CC(C)(C)c1ccc(S(=O)(=O)NC(=O)C2(C)CCN2C(=O)Cc2ccccc2Cl)cc1 (stereo not given) was read as PG9 binder 0, iPSC survival up 0 and ABCB6 inh MLPCN 85.
For Cc1ccc(-c2cc(C(=O)N(C)Cc3cnn(C)c3C)c3cc(Br)ccc3n2)cc1 the results were Arr AP2 block -7, PG9 binder 21*, iPSC survival up 2, ABCB6 inh MLPCN 90, PG9 bind confirm 25* and PGV04 counter 30*.
`Cc1ccc(C2C(C(=O)c3cc4ccccc4o3)=C(O)C(=O)N2CCN2CCOCC2)cc1` (stereo not given) gave Arr AP2 block 26, PG9 binder 10*, iPSC survival up 1, ABCB6 inh MLPCN 108, PG9 bind confirm 27* and PGV04 counter 35*.
Screening CC(=O)Nc1ccc(-c2cc(-c3ccc(NC(C)=O)cc3)nc(-c3ccc(NC(C)=O)cc3)n2)cc1 returned Arr AP2 block 4, PG9 binder 29*, iPSC survival up 0, ABCB6 inh MLPCN 99, PG9 bind confirm 25* and PGV04 counter 45*.
`Cc1cc(SCC(=O)NC2CC2)nc2ccccc12` gave Arr AP2 block 9, PG9 binder 11*, iPSC survival up 0, ABCB6 inh MLPCN 100, PG9 bind confirm 12* and PGV04 counter 16*.
COC(=O)c1cc(Br)c(=O)n(-c2ccc(OC)cc2)c1 was read as Arr AP2 block 4, PG9 binder 9.9*, iPSC survival up -1, ABCB6 inh MLPCN 95, PG9 bind confirm 17* and PGV04 counter 22*.
For O=C(CCc1nc2sc3c(c2c(=O)[nH]1)CCCC3)Nc1cccc(Cl)c1 the results were Arr AP2 block -7, PG9 binder 36*, iPSC survival up 0, ABCB6 inh MLPCN 98, PG9 bind confirm 28* and PGV04 counter 38*.
